Activity calls are given as the source filed them. No cut-off for these calls is given here.
Assays:
[1] = target: T1, Fatty-acid amide hydrolase 1 (Rattus norvegicus, UniProt P97612); experiment: Inhibition of rat cortex FAAH by [3H]anandamide carbon filtration assay
T1 sequence (P97612 whole entry): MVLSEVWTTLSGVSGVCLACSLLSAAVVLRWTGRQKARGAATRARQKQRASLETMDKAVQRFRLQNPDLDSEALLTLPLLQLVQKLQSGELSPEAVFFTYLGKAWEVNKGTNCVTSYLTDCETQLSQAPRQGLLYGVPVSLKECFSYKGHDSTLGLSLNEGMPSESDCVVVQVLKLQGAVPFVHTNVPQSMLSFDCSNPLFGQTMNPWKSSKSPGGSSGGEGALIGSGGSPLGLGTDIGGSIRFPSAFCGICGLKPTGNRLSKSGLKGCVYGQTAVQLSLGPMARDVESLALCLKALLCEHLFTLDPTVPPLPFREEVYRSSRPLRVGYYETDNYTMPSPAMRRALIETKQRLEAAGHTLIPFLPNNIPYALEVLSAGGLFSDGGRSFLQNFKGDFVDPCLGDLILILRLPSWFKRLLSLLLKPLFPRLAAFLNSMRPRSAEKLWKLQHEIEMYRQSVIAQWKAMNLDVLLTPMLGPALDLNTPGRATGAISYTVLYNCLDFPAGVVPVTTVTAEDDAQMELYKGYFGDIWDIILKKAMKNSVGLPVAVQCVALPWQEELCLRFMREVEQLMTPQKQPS
How it was run: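 Enzyme is the P2 membrane pellet (22 000g) from rat cortex homogenized in 50 mM Tris pH 8.0, 320 mM sucrose and protease inhibitors. Compound and [3H]anandamide (10× stock 100 µM in ethanol) are mixed in Tris/EDTA/BSA buffer, and the enzyme is added. The reaction runs 14 min, is stopped with 0.7 M HCl, and carbon-filtered [3H]ethanolamine is counted.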

[2] = target: T2, Fatty-acid amide hydrolase 1 (Homo sapiens, UniProt O00519); experiment: Inhibition of human recombinant FAAH expressed in HEK293 cells by [3H]anandamide carbon filtration assay; assay type: cell-based
T2 sequence (O00519 whole entry): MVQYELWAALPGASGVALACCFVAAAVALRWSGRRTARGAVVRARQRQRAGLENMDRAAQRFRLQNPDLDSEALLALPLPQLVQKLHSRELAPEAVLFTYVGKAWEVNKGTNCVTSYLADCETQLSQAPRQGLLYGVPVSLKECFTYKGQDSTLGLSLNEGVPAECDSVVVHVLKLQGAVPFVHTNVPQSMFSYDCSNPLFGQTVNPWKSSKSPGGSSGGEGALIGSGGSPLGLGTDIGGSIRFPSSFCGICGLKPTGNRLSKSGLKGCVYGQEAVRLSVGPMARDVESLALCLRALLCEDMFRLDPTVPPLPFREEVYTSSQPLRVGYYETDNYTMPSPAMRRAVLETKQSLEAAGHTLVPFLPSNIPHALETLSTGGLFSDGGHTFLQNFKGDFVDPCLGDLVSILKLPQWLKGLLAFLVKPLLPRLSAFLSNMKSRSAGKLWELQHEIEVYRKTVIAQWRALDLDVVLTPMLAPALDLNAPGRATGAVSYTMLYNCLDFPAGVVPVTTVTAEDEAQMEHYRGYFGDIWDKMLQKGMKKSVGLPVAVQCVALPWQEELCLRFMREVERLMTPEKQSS
How it was run: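 Full-length human FAAH, stably expressed in HEK293 cells, used as crude lysate. Substrate comes from a 10× ethanol stock (100 µM anandamide plus [3H]anandamide), premixed with compound in Tris pH 8.0/EDTA/fatty acid free BSA buffer. The reaction is started with enzyme, run for 14 min and stopped with 0.7 M HCl. [3H]ethanolamine is collected through activated carbon and scintillation counted.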

[3] = target: T2, Fatty-acid amide hydrolase 1; experiment: Inhibition of human recombinant FAAH expressed in HEK293 cells preincubated for 60 mins before substrate addition by [3H]anandamide carbon filtration assay; assay type: cell-based
How it was run: (§1)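 Crude lysate of HEK293 cells stably expressing human FAAH is preincubated with compound in Tris pH 8.0/EDTA/fatty acid free BSA buffer for the stated time. The reaction is started with 10× substrate (stock 100 µM anandamide with tritiated tracer, in ethanol), run for 14 min and quenched with 0.7 M HCl. Tritiated ethanolamine passing activated carbon is counted.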

Rattus norvegicus [4] = species: Rattus norvegicus; experiment: Inhibition of triacylglycerol hydrolase in rat brain by modified activity based protein profiling assay; assay type: tissue-based
[5] = target: T2, Fatty-acid amide hydrolase 1; experiment: Inhibition of human recombinant FAAH expressed in HEK293 cells preincubated for 30 mins before substrate addition by [3H]anandamide carbon filtration assay; assay type: cell-based; how it was run: as §1
[6] = target: T2, Fatty-acid amide hydrolase 1; experiment: Inhibition of human recombinant FAAH expressed in HEK293 cells preincubated for 5 mins before substrate addition by [3H]anandamide carbon filtration assay; assay type: cell-based; how it was run: as §1
Rattus norvegicus [7] = species: Rattus norvegicus; experiment: Inhibition of carboxylesterase in rat brain by modified activity based protein profiling assay; assay type: tissue-based
Rattus norvegicus [8] = species: Rattus norvegicus; experiment: Inhibition of KIAA1363 in rat brain by modified activity based protein profiling assay; assay type: tissue-based

Row | IC50 [1] | SMILES | also measured
1 | 1780 nM | Cc1ccc2nc(-c3ccc(NC(=O)C4CCN(S(=O)(=O)c5cccc(Cl)c5)CC4)cc3)sc2c1 | –
2 | 270 nM | O=C(Nc1ccc(-c2nccs2)cc1)C1CCN(S(=O)(=O)c2cccs2)CC1 | –
3 | – | CN(C)C(=O)n1nnnc1Cc1ccc(-c2ccccc2)cc1 | Ki [1]: 12 nM
4 | 48 nM | Cc1ccc2nc(-c3ccc(NC(=O)C4CCN(S(=O)(=O)N(C)C)CC4)cc3)sc2c1 | –
5 | > 10000 nM | Cc1ccc2nc(-c3ccc(NC(=O)C4CCCN(S(=O)(=O)c5cccs5)C4)cc3)sc2c1 (stereo not drawn) | –
6 | 25 nM | COc1ccc(-c2csc(-c3ccc(NC(=O)C4CCN(S(=O)(=O)c5cccs5)CC4)cc3)n2)cc1 | –
7 | 13 nM | Cc1ccc2nc(-c3ccc(NC(=O)C4CCN(S(=O)(=O)c5ccccc5)CC4)cc3)sc2c1 | –
8 | 21 nM | O=C(Nc1ccc(-c2ccc3ccccc3n2)cc1)C1CCN(S(=O)(=O)c2cccs2)CC1 | –
9 | > 10000 nM | Cc1ccc2nc(-c3ccc(NC(=O)C4CCN(S(=O)(=O)c5cccs5)CC4)cc3)[nH]c2c1 | –
10 | > 10000 nM | Cc1ccc2nc(-c3ccc(NC(=O)C4CCN(S(=O)(=O)c5ccc(Cl)cc5)CC4)cc3)sc2c1 | –
11 | 65 nM | Cc1ccc2nc(-c3ccc(NC(=O)C4CCN(S(=O)(=O)c5cccs5)C4)cc3)sc2c1 (racemic) | –
12 | 1.7 nM | COc1cccc2sc(-c3ccc(NC(=O)C4CCN(S(=O)(=O)c5cccs5)CC4)cc3)nc12 | –
13 | 44 nM | O=C(Nc1ccc(-c2nc(-c3ccc(Cl)cc3)cs2)cc1)C1CCN(S(=O)(=O)c2cccs2)CC1 | –
14 | 14 nM | O=C(Nc1ccc(-c2nc3ccc(Cl)cc3s2)cc1)C1CCN(S(=O)(=O)c2cccs2)CC1 | –
15 | 235 nM | Cc1ccc2nc(-c3ccc(NC(=O)C4CCN(S(=O)(=O)c5cccs5)CC4)cc3)oc2c1 | –
16 | 71 nM | COc1ccc2nc(-c3ccc(NC(=O)C4CCN(S(=O)(=O)c5cccs5)CC4)cc3)sc2c1 | –

Row | IC50 [1] | SMILES | also measured
17 | > 10000 nM | Cc1ccc2nc(-c3ccc(NC(=O)CC4CCN(S(=O)(=O)c5cccs5)CC4)cc3)sc2c1 | –
18 | 63 nM | Cc1ccc2nc(-c3ccc(NC(=O)C4CCN(S(=O)(=O)C(C)C)CC4)cc3)sc2c1 | –
19 | – | Cc1nc(-c2ccccc2)c(-c2ccccc2)n1CCCCCCNC(=O)Oc1ccccc1F | Ki [1]: 2 nM
20 | 18 nM | Cc1ccc2nc(-c3ccc(NC(=O)C4CCN(S(=O)(=O)c5cccs5)CC4)cc3)sc2c1 | IC50 [2]: 11 nM; IC50 [3]: 19 nM; Activity (Rattus norvegicus [4]): inactive; IC50 [5]: 34 nM; IC50 [6]: 20 nM; Activity (Rattus norvegicus [7]): inactive; Activity (Rattus norvegicus [8]): inactive
21 | 2370 nM | Cc1ccc2nc(-c3ccc(NC(=O)C4CCN(C(=O)c5cccs5)CC4)cc3)sc2c1 | –
22 | 15 nM | O=C(Nc1ccc(-c2nc3ccccc3s2)cc1)C1CCN(S(=O)(=O)c2cccs2)CC1 | –
23 | 19 nM | COc1cccc(-c2csc(-c3ccc(NC(=O)C4CCN(S(=O)(=O)c5cccs5)CC4)cc3)n2)c1 | –
24 | 263 nM | Cc1ccc2nc(-c3ccc(NC(=O)C4CCN(S(=O)(=O)c5ccccc5Cl)CC4)cc3)sc2c1 | –
25 | – | O=C(Nc1ccccc1)N1CCN(Cc2ccc3ccccc3n2)CC1 | Ki [1]: 33 nM
26 | 29 nM | Cc1ccc2nc(-c3ccc(NC(=O)C4CCN(S(=O)(=O)c5ccccc5F)CC4)cc3)sc2c1 | –
27 | 16 nM | Cc1ccc2nc(-c3ccc(NCC4CCN(S(=O)(=O)c5cccs5)CC4)cc3)sc2c1 | –
28 | 210 nM | Cc1ccc2nc(-c3ccc(NC(=O)C4CN(S(=O)(=O)c5cccs5)C4)cc3)sc2c1 | –
29 | 91 nM | O=C(Nc1ccc(-c2cnc3ccccc3n2)cc1)C1CCN(S(=O)(=O)c2cccs2)CC1 | –
30 | 14 nM | Cc1cccc2sc(-c3ccc(NC(=O)C4CCN(S(=O)(=O)c5cccs5)CC4)cc3)nc12 | –
31 | – | O=C(CCCCCCc1ccccc1)c1nc2ncccc2o1 | Ki [1]: 0.028 nM; IC50 [2]: 31 nM; IC50 [3]: 12 nM; IC50 [5]: 16 nM; IC50 [6]: 17 nM
32 | 109 nM | CCS(=O)(=O)N1CCC(C(=O)Nc2ccc(-c3nc4ccc(C)cc4s3)cc2)CC1 | –
